What was measured:
Conditions in all cases: in vivo
[1] = Biodistribution in Wistar rat entorhinal cortex at 11+/-2 MBq, iv after 80 mins; assay type: ADME, organism-based
Procedure, shortened: (§1)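 Male Wistar rats (12 h light/dark, chow ad libitum) were fitted with a femoral arterial cannula under isoflurane. They were pretreated via tail vein with saline, cyclosporin A (50 mg/kg), or nonradioactive tracer compound (15 mg/kg; 10 mg/mL in saline with 35% ethanol). The 11C tracer was then given via penile vein, followed by 76 min microPET. Animals were then terminated; excised tissues were weighed and gamma-counted with decay correction. Values are SUVs (tissue MBq/g × body weight g / injected MBq).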

Hippocampus [2] = test: Biodistribution in Wistar rat hippocampus at 11+/-2 MBq, iv after 80 mins; assay type: ADME, organism-based; procedure, shortened: as §1
[3] = Biodistribution in Wistar rat medulla at 11+/-2 MBq, iv after 80 mins; assay type: ADME, organism-based, Medulla of organ; procedure, shortened: as §1
Pons [4] = test: Biodistribution in Wistar rat pons at 11+/-2 MBq, iv after 80 mins; assay type: ADME, organism-based
Bone [5] = test: Biodistribution in Wistar rat bone at 11+/-2 MBq, iv after 80 mins; assay type: ADME, organism-based, Bone element
Colon [6] = test: Biodistribution in Wistar rat colon at 11+/-2 MBq, iv after 80 mins; assay type: ADME, organism-based; procedure, shortened: as §1
[7] = Biodistribution in Wistar rat fat at 11+/-2 MBq, iv after 80 mins; assay type: ADME, organism-based, Adipose tissue; procedure, shortened: as §1
Kidney = test: Biodistribution in Wistar rat kidney at 11+/-2 MBq, iv after 80 mins; assay type: ADME, organism-based; procedure, shortened: as §1
Lung = test: Biodistribution in Wistar rat lung at 11+/-2 MBq, iv after 80 mins; assay type: ADME, organism-based; procedure, shortened: as §1
Pancreas [8] = test: Biodistribution in Wistar rat pancreas at 11+/-2 MBq, iv after 80 mins; assay type: ADME, organism-based; procedure, shortened: as §1
Spleen = test: Biodistribution in Wistar rat spleen at 11+/-2 MBq, iv after 80 mins; assay type: ADME, organism-based
[9] = Biodistribution in 15 mg/kg unlabeled 6,7-dimethoxy-2-(3-(5-methoxy-3,4-dihydronaphthalen-1(2H)-ylidene)propyl)-1,2,3,4-tetrahydroisoquinoline pretreated Wistar rat amygdala at 13+/-2 MBq, iv after 80 mins; assay type: ADME, organism-based; set-up: dose 15 mg/kg, route intravenous
Procedure, shortened: (§2)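 Male Wistar rats given saline or unlabeled compound via tail vein: 15 mg/kg, dissolved at 10 mg/mL in saline with 35% ethanol. [11C] tracer (8-15 MBq) then given via penile vein. After microPET scanning the anesthetized rats were killed. Tissues were excised and weighed, and blood was spun for plasma and cell fraction. γ counting with decay correction. Results as SUV (tissue MBq/g × body weight/injected dose).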

[10] = Biodistribution in 15 mg/kg unlabeled 6,7-dimethoxy-2-(3-(5-methoxy-3,4-dihydronaphthalen-1(2H)-ylidene)propyl)-1,2,3,4-tetrahydroisoquinoline pretreated Wistar rat bulbus olfactorius at 13+/-2 MBq, iv after 80 mins; assay type: ADME, organism-based, Olfactory bulb; set-up: dose 15 mg/kg, route intravenous; procedure, shortened: as §2
[11] = Biodistribution in 15 mg/kg unlabeled 6,7-dimethoxy-2-(3-(5-methoxy-3,4-dihydronaphthalen-1(2H)-ylidene)propyl)-1,2,3,4-tetrahydroisoquinoline pretreated Wistar rat frontal cortex at 13+/-2 MBq, iv after 80 mins; assay type: ADME, organism-based; set-up: dose 15 mg/kg, route intravenous; procedure, shortened: as §2
Hippocampus [12] = test: Biodistribution in 15 mg/kg unlabeled 6,7-dimethoxy-2-(3-(5-methoxy-3,4-dihydronaphthalen-1(2H)-ylidene)propyl)-1,2,3,4-tetrahydroisoquinoline pretreated Wistar rat hippocampus at 13+/-2 MBq, iv after 80 mins; assay type: ADME, organism-based; set-up: dose 15 mg/kg, route intravenous; procedure, shortened: as §2
Pons [13] = test: Biodistribution in 15 mg/kg unlabeled 6,7-dimethoxy-2-(3-(5-methoxy-3,4-dihydronaphthalen-1(2H)-ylidene)propyl)-1,2,3,4-tetrahydroisoquinoline pretreated Wistar rat pons at 13+/-2 MBq, iv after 80 mins; assay type: ADME, organism-based; set-up: dose 15 mg/kg, route intravenous; procedure, shortened: as §2
Striatum = test: Biodistribution in 15 mg/kg unlabeled 6,7-dimethoxy-2-(3-(5-methoxy-3,4-dihydronaphthalen-1(2H)-ylidene)propyl)-1,2,3,4-tetrahydroisoquinoline pretreated Wistar rat striatum at 13+/-2 MBq, iv after 80 mins; assay type: ADME, organism-based; set-up: dose 15 mg/kg, route intravenous; procedure, shortened: as §2
Bone [14] = test: Biodistribution in 15 mg/kg unlabeled 6,7-dimethoxy-2-(3-(5-methoxy-3,4-dihydronaphthalen-1(2H)-ylidene)propyl)-1,2,3,4-tetrahydroisoquinoline pretreated Wistar rat bone at 13+/-2 MBq, iv after 80 mins; assay type: ADME, organism-based, Bone element; set-up: dose 15 mg/kg, route intravenous; procedure, shortened: as §2
Colon [15] = test: Biodistribution in 15 mg/kg unlabeled 6,7-dimethoxy-2-(3-(5-methoxy-3,4-dihydronaphthalen-1(2H)-ylidene)propyl)-1,2,3,4-tetrahydroisoquinoline pretreated Wistar rat colon at 13+/-2 MBq, iv after 80 mins; assay type: ADME, organism-based; set-up: dose 15 mg/kg, route intravenous; procedure, shortened: as §2
[16] = Biodistribution in 15 mg/kg unlabeled 6,7-dimethoxy-2-(3-(5-methoxy-3,4-dihydronaphthalen-1(2H)-ylidene)propyl)-1,2,3,4-tetrahydroisoquinoline pretreated Wistar rat fat at 13+/-2 MBq, iv after 80 mins; assay type: ADME, organism-based, Adipose tissue; set-up: dose 15 mg/kg, route intravenous; procedure, shortened: as §2
Heart = test: Biodistribution in 15 mg/kg unlabeled 6,7-dimethoxy-2-(3-(5-methoxy-3,4-dihydronaphthalen-1(2H)-ylidene)propyl)-1,2,3,4-tetrahydroisoquinoline pretreated Wistar rat heart at 13+/-2 MBq, iv after 80 mins; assay type: ADME, organism-based; set-up: dose 15 mg/kg, route intravenous; procedure, shortened: as §2
Ileum = test: Biodistribution in 15 mg/kg unlabeled 6,7-dimethoxy-2-(3-(5-methoxy-3,4-dihydronaphthalen-1(2H)-ylidene)propyl)-1,2,3,4-tetrahydroisoquinoline pretreated Wistar rat ileum at 13+/-2 MBq, iv after 80 mins; assay type: ADME, organism-based; set-up: dose 15 mg/kg, route intravenous; procedure, shortened: as §2
Muscle tissue = test: Biodistribution in 15 mg/kg unlabeled 6,7-dimethoxy-2-(3-(5-methoxy-3,4-dihydronaphthalen-1(2H)-ylidene)propyl)-1,2,3,4-tetrahydroisoquinoline pretreated Wistar rat muscle at 13+/-2 MBq, iv after 80 mins; assay type: ADME, organism-based; set-up: dose 15 mg/kg, route intravenous; procedure, shortened: as §2
Pancreas [17] = test: Biodistribution in 15 mg/kg unlabeled 6,7-dimethoxy-2-(3-(5-methoxy-3,4-dihydronaphthalen-1(2H)-ylidene)propyl)-1,2,3,4-tetrahydroisoquinoline pretreated Wistar rat pancreas at 13+/-2 MBq, iv after 80 mins; assay type: ADME, organism-based; set-up: dose 15 mg/kg, route intravenous; procedure, shortened: as §2
[18] = Biodistribution in 15 mg/kg unlabeled 6,7-dimethoxy-2-(3-(5-methoxy-3,4-dihydronaphthalen-1(2H)-ylidene)propyl)-1,2,3,4-tetrahydroisoquinoline pretreated Wistar rat red blood cells at 13+/-2 MBq, iv after 80 mins; assay type: ADME, organism-based, Erythrocyte; set-up: dose 15 mg/kg, route intravenous; procedure, shortened: as §2
[19] = Biodistribution in 15 mg/kg unlabeled 6,7-dimethoxy-2-(3-(5-methoxy-3,4-dihydronaphthalen-1(2H)-ylidene)propyl)-1,2,3,4-tetrahydroisoquinoline pretreated Wistar rat trachea at 13+/-2 MBq, iv after 80 mins; assay type: ADME, organism-based; set-up: dose 15 mg/kg, route intravenous; procedure, shortened: as §2
Brain [20] = test: Biodistribution in Wistar rat brain at 11+/-2 MBq, iv after 56 mins; assay type: ADME, organism-based
Brain [21] = test: Biodistribution in 15 mg/kg unlabeled 6,7-dimethoxy-2-(3-(5-methoxy-3,4-dihydronaphthalen-1(2H)-ylidene)propyl)-1,2,3,4-tetrahydroisoquinoline pretreated Wistar rat brain at 13+/-2 MBq, iv after 56 mins; assay type: ADME, organism-based; set-up: dose 15 mg/kg, route intravenous
Procedure, shortened: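 Male Wistar rats given saline or unlabeled compound (15 mg/kg, 10 mg/mL in saline with 35% ethanol) via tail vein. [11C] tracer then given via penile vein. Dynamic microPET under anesthesia, with a 3D ROI drawn over the whole brain. SUV taken from the time-activity curve (frames 4×60 s, 3×120 s, 4×300 s, 3×600 s), assuming a density of 1 g/mL. Mean ± SEM.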

[22] = Biodistribution in Wistar rat bulbus olfactorius at 11+/-2 MBq, iv after 80 mins; assay type: ADME, organism-based, Olfactory bulb
Cerebellum = test: Biodistribution in Wistar rat cerebellum at 11+/-2 MBq, iv after 80 mins; assay type: ADME, organism-based

- SUV [1]: 0.55
- SUV (Hippocampus [2]): 0.45
- SUV [3]: 0.46
- SUV (Pons [4]): 0.6
- SUV (Bone [5]): 0.78
- SUV (Colon [6]): 1.85
- SUV [7]: 0.35
- SUV (Kidney): 1.53
- SUV (Lung): 1.34
- SUV (Pancreas [8]): 4.02
- SUV (Spleen): 2.66
- SUV [9]: 0.44
- SUV [10]: 0.4
- SUV [11]: 0.37
- SUV (Hippocampus [12]): 0.44
- SUV (Pons [13]): 0.5
- SUV (Striatum): 0.4
- SUV (Bone [14]): 0.81
- SUV (Colon [15]): 0.74
- SUV [16]: 0.36
- SUV (Heart): 0.68
- SUV (Ileum): 0.91
- SUV (Muscle tissue): 0.45
- SUV (Pancreas [17]): 2.73
- SUV [18]: 0.3
- SUV [19]: 0.82
- SUV (Brain [20]): 0.88
- SUV (Brain [21]): 0.68
- SUV [22]: 0.64
- SUV (Cerebellum): 0.79
SMILES: COc1cc2c(cc1OC)CN(CC/C=C1\CCCc3c(O[11CH3])cccc31)CC2
